This note sets out measurements from ChEMBL document CHEMBL1132294, “Derivatives of the new ring system indolo[1,2-c]benzo[1,2,3]triazine with potent antitumor and antimicrobial activity” (J Med Chem, 1999).

Each structure is given as a SMILES string. Converted amounts (≈) assume the structure as drawn.

Assay [1] relates to 5637. The experiment in a line: Antitumor activity was evaluated against human bladder carcinoma cell line 5637. It is filed as functional, cell-based. The procedure, abridged:
(§1)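 Solid-tumour and KB lines: exponentially growing cells seeded at 5×10⁴ cells/mL, allowed to adhere 16 h, then serial drug dilutions added. Viability by MTT after 4 days. Growth expressed as % of untreated controls, 50% inhibitory concentration by linear regression. Untreated cells undergo at least three rounds of multiplication.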

Assay [2] concerns Trichophyton benhamiae. Briefly: Antimycotic activity against Trichophyton mentagrophytes was evaluated. MIC was defined as compound concentration at which no macroscopic signs of fungal growth were detected. It is filed as functional, Arthroderma benhamiae. The procedure, abridged:
(§2)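 Yeast inocula from 30 h Sabouraud dextrose broth cultures at 37 °C, diluted to 5×10³ cells/mL. Dermatophyte inocula from 5-day cultures, homogenized and diluted to 0.05 OD₅₉₀/mL. Inocula added to medium with serial dilutions, incubated at 37 °C, read visually at 2 days (yeast) or 3 days (dermatophytes). Mean of at least three experiments.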

The subject of assay [3] is Candida tropicalis. The experiment in a line: Antimycotic activity against Candida paratropicalis was evaluated. MIC was defined as compound concentration at which no macroscopic signs of fungal growth were detected. The format is functional. The procedure, abridged: as §2
The subject of assay [4] is CCRF-CEM. The experiment in a line: Antitumor activity was evaluated against leukemia cell line CCRF-CEM(human acute T lymphoblastic leukemia). It is filed as functional, cell-based. The gist of the method:
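Exponentially growing leukemia/lymphoma cells resuspended at 1×10⁵ cells/mL in RPMI with serial drug dilutions. Viability by MTT after 4 days at 37 °C. Mean of at least three experiments.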

Assay [5] has as its system Candida albicans. The experiment in a line: Antimycotic activity against Candida albicans was evaluated as minimum inhibitory concentration of compound at which no macroscopic signs of fungal growth were detected. It is filed as functional. The procedure, abridged: as §2
Assay [6] has as its system CCRF-SB. The experiment in a line: Antitumor activity was evaluated against leukemia cell line CCRF-SB(human acute B lymphoblastic leukemia). The format is functional, cell-based. The procedure, abridged:
(§3)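 Exponentially growing leukemia/lymphoma cells resuspended at 1×10⁵ cells/mL in RPMI with serial drug dilutions. Viability by MTT after 4 days at 37 °C. Concentration giving 50% growth inhibition versus untreated controls found by linear regression. Mean of at least three experiments.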

In assay [7] the test system is MOLT-4. The experiment in a line: Antitumor activity was evaluated against leukemia cell line MOLT-4(human acute T lymphoblastic leukemia). It is filed as functional, cell-based. The procedure, abridged: as §3
Assay [8] relates to WIL2-NS. The experiment in a line: Antitumor activity was evaluated against lymphoma cell line Wil2-NS (human splenic B lymphoblastoid cells). It is filed as functional, cell-based. The gist of the method: as §3
Assay [9] relates to Cryptococcus neoformans. Briefly: Antimycotic activity against Cryptococcus neoformans was evaluated. MIC was defined as compound concentration at which no macroscopic signs of fungal growth were detected. It is filed as functional. The procedure, abridged: as §2
The test system of assay [10] is MT4. Briefly: Antitumor activity was evaluated against leukemia cell line MT-4(human CD4+ T cells expressing the TAT gene of HTLV-1). It is filed as functional, cell-based. The gist of the method: as §3
The test system of assay [11] is L1210. Briefly: Antitumor activity was evaluated against leukemia cell line L1210 (mouse leukemia). The format is functional, cell-based. The procedure, abridged: as §3
In assay [12] the test system is Streptococcus. The experiment in a line: Antibacterial activity was evaluated against streptococcus. The format is functional. The procedure, abridged:
(§4)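 Recent clinical isolates grown in nutrient broth, pH 7.2, inoculum 10³ bacterial cells/tube, with serial compound dilutions. […] Mean of at least three separate experiments.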

The test system of assay [13] is ACHN. Briefly: Antitumor activity was evaluated against human renal adenocarcinoma cell line ACHN. The format is functional, cell-based. The procedure, abridged: as §1
In assay [14] the test system is Staphylococcus. The experiment in a line: Antibacterial activity was evaluated against staphylococcus. It is filed as functional. The procedure, abridged: as §4
Assay [15] relates to Mycolicibacterium fortuitum. The experiment in a line: Antibacterial activity was evaluated against Mycobacterium fortuitum. The format is functional. The gist of the method: (§5)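 Mycobacterial suspension (turbidity of 1 McFarland standard, 10⁸ CFU/mL) added to Middlebrook 7H9 with 0.5% glycerol, 10% OADC and serial compound dilutions. Incubated at 37 °C, 1 day for M. smegmatis and M. fortuitum, 9 days for MAC. Viable mycobacteria counted by MTT. MIC given as mean of at least three separate experiments.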

For assay [16], the system named is HeLa. Briefly: Antitumor activity was evaluated against human cervix carcinoma cell line HeLa. It is filed as functional, cell-based. The gist of the method: as §1
The subject of assay [17] is CHO-K1. Briefly: Antitumor activity was evaluated against Chinese hamster ovary carcinoma cell line CHO-K1. The note with it: Cricetulus griseus. It is filed as functional, cell-based. The gist of the method: as §1
For assay [18], the system named is Candida parapsilosis. Briefly: Antimycotic activity against Candida parapsilosis was evaluated as compound concentration at which no macroscopic signs of fungal growth were detected. It is filed as functional. Particulars: Lodderomyces parapsilosis. The procedure, abridged:
as §2

For assay [19], the system named is Shigella. Briefly: Antibacterial activity was evaluated against shigella. The format is functional. The procedure, abridged:
as §4

The test system of assay [20] is HT-29. The experiment in a line: Antitumor activity was evaluated against human colon adenocarcinoma cell line HT-29. It is filed as functional, cell-based. The procedure, abridged: as §1
Assay [21] concerns Salmonella. Briefly: Antibacterial activity was evaluated against salmonella. The format is functional. The gist of the method: as §4
In assay [22] the test system is Aspergillus fumigatus. The experiment in a line: Antimycotic activity against Aspergillus fumigatus was evaluated as compound minimum inhibitory concentration at which no macroscopic signs of fungal growth were detected. The format is functional.
Assay [23] relates to IMR-32. Briefly: Antitumor activity was evaluated against human neuroblastoma cell line IMR-32. It is filed as functional, cell-based. The gist of the method: as §1
For assay [24], the system named is Mycobacterium tuberculosis. Briefly: Antibacterial activity was evaluated against Mycobacterium tuberculosis (clinical isolate 1104). It is filed as functional. The gist of the method: (§6)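 Broth microdilution in Middlebrook 7H9 with 0.5% glycerol and 10% OADC, containing serial concentrations of compound (diluted in medium from a DMSO solution). Plates were incubated 9 days at 37 °C, and viable bacteria were read by MTT. MIC is the mean of at least three separate experiments.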

For assay [25], the system named is Mycobacterium tuberculosis. The experiment in a line: Antibacterial activity was evaluated against Mycobacterium tuberculosis (ATCC). It is filed as functional. The gist of the method:
as §6

Assay [26] relates to Mycolicibacterium smegmatis. The experiment in a line: Antibacterial activity was evaluated against Mycobacterium smegmatis. It is filed as functional. The gist of the method:
as §5

In assay [27] the test system is Mycobacterium. The experiment in a line: Antibacterial activity was evaluated against MAC (Mycobacterium Avium Complex ). The format is functional. The gist of the method: as §5
Assay [28] concerns KB. Briefly: Antiproliferative activity against drug-resistant tumor cell line KBwt. The note with it: Homo sapiens. The format is functional, cell-based. The procedure, abridged: as §1
In assay [29] the test system is KB. Briefly: Antiproliferative activity against drug-resistant tumor cell line KBMDR. It is filed as functional, cell-based. The note with it: Homo sapiens. The gist of the method: as §1
Assay [30] relates to KB. Briefly: Antiproliferative activity against drug-resistant tumor cell line KBCamp. The note with it: Homo sapiens. The format is functional, cell-based. The procedure, abridged: as §1
For assay [31], the system named is KB. The experiment in a line: Antiproliferative activity against drug-resistant tumor cell line KBV20C. The format is functional, cell-based. The note with it: Homo sapiens. The gist of the method: as §1
Assay [32] concerns KB. The experiment in a line: Antiproliferative activity against drug-resistant tumor cell line KB7D. It is filed as functional, cell-based. Particulars: Homo sapiens. The gist of the method: as §1

By IC50 is commonly meant the point on the concentration scale where inhibition reaches its midpoint. As a reminder, the MIC is the lowest concentration found to suppress growth. `O=Nc1c2cc([N+](=O)[O-])ccc2n2nnc3ccccc3c12`: the IC50 in assay [1] worked out at 29 µM; in [4] it was 8.2 µM; in [6], 11 µM; in [7] it was 6.6 µM; in [8], 12 µM; in assay [10], 1.2 µM. The IC50 in assay [11] is 9.2 µM; in assay [13] it was greater than 50 µM; in assay [16], 16 µM; in [17], 42 µM; in assay [20], 18 µM; in assay [23] it was 12 µM. Further, the MIC in assay [2] was found to be 66 µM (≈ 19.4 µg/mL); in assay [3], 22 µM (≈ 6.45 µg/mL); in assay [5] it was 66 µM (≈ 19.4 µg/mL); in assay [9], 7.4 µM (≈ 2.17 µg/mL); in assay [12], 0.09 µM (≈ 0.0264 µg/mL); in assay [14], 0.09 µM (≈ 0.0264 µg/mL). The MIC in assay [15] was greater than 5 µM; in [18] it was 66 µM (≈ 19.4 µg/mL); in assay [19] it was greater than 200 µM; in assay [21], greater than 200 µM; in assay [22] it was greater than 200 µM.
For `CN[C@@H]1[C@H](O[C@H]2[C@H](O[C@H]3[C@H](O)[C@@H](O)[C@H](N=C(N)N)[C@@H](O)[C@@H]3N=C(N)N)O[C@@H](C)[C@]2(O)C=O)O[C@@H](CO)[C@H](O)[C@H]1O` [STREPTOMYCIN], the MIC in assay [24] worked out at 2.9 µM (≈ 1.69 µg/mL); in assay [25] it was 5.4 µM (≈ 3.14 µg/mL); in [12], 2.1 µM (≈ 1.22 µg/mL); in assay [14] it was 4.2 µM (≈ 2.44 µg/mL); in assay [15], 4 µM (≈ 2.33 µg/mL); in assay [26], 5 µM (≈ 2.91 µg/mL). Also, the MIC in [27] was 7.4 µM (≈ 4.3 µg/mL); in [19], 2.1 µM (≈ 1.22 µg/mL); in assay [21], 8.6 µM (≈ 5 µg/mL).
Take `CC[C@@]1(O)C(=O)OCc2c1cc1n(c2=O)Cc2cc3ccccc3nc2-1` [CAMPTOTHECIN]: the IC50 stood at 0.04 µM in assay [28]; 0.07 µM in [29]; 1.04 µM in assay [30]; 0.03 µM in assay [31]; 0.035 µM in [32].
Take `Clc1ccc(COC(Cn2ccnc2)c2ccc(Cl)cc2Cl)c(Cl)c1` (configuration not stated) [MICONAZOLE]: the MIC worked out at 0.9 µM (≈ 0.375 µg/mL) in assay [2]; 0.9 µM (≈ 0.375 µg/mL) in assay [3]; 7.5 µM (≈ 3.12 µg/mL) in assay [5]; 0.9 µM (≈ 0.375 µg/mL) in assay [9]; 7.5 µM (≈ 3.12 µg/mL) in assay [18].
